Data: publication PMC3390238 (Science Translational Medicine, 2012)
Read-outs that look alike come from different tables or passages of the source. Positions of bridges follow the written chain, without caps; N, C: chain ends. Non-standard residues stand in square brackets, D forms with d. Residues, ends and D or L forms follow the SMILES beside them. hArg = N=C(N)NCCCC[C@H](N)C(=O)O; Mpa = O=C(O)CCS

Columns and labels:
[1] = system: platelet adhesion/aggregation to collagen; test: Platelet adhesion/aggregation to collagen; type: cell-based, human
αVβ3 = αVβ3 (Homo sapiens, UniProt P05106+P06756); test: αVβ3-mediated HEK293 cell adhesion to vitronectin; type: cell-based
αIIbβ3 [2] = conditions: 25.6 mg/kg; cited from earlier work
αIIbβ3 [3] = target: T1, αIIbβ3 (Homo sapiens, UniProt P05106+P08514); test: Platelet aggregation induced by thrombin receptor–activating peptide; type: cell-based; conditions: 20 mM vs 1 mM Mg2+
T1 sequence (P08514 32-887 limits assumed): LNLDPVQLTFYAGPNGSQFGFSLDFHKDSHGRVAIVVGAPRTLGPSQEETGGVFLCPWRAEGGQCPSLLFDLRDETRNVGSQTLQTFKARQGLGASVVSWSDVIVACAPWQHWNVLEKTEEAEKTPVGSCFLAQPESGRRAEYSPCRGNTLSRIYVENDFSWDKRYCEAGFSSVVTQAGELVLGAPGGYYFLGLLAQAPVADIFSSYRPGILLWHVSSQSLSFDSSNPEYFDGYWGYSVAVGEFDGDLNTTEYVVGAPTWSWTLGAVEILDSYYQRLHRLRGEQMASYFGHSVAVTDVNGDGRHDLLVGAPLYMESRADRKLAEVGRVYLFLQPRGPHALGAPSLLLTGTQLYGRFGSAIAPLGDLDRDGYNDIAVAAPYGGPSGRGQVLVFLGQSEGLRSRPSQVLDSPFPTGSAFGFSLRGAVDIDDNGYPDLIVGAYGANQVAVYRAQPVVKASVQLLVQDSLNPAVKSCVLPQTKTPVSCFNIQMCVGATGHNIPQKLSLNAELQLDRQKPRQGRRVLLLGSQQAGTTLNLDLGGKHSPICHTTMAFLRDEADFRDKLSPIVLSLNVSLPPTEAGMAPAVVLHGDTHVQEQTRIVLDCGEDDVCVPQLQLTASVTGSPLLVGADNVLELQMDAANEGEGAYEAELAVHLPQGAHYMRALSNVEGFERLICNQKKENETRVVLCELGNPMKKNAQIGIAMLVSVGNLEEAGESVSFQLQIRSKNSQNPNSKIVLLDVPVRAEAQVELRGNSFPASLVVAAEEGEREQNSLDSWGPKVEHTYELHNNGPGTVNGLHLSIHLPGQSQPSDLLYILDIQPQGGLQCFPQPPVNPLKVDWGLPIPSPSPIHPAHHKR
T1 sequence (P08514 891-1039 partner limits assumed): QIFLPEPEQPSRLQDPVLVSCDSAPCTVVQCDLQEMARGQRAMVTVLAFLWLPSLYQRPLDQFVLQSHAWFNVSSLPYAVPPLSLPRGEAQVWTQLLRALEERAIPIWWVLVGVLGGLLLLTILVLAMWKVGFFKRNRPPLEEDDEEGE
T1 sequence (P05106 27-788): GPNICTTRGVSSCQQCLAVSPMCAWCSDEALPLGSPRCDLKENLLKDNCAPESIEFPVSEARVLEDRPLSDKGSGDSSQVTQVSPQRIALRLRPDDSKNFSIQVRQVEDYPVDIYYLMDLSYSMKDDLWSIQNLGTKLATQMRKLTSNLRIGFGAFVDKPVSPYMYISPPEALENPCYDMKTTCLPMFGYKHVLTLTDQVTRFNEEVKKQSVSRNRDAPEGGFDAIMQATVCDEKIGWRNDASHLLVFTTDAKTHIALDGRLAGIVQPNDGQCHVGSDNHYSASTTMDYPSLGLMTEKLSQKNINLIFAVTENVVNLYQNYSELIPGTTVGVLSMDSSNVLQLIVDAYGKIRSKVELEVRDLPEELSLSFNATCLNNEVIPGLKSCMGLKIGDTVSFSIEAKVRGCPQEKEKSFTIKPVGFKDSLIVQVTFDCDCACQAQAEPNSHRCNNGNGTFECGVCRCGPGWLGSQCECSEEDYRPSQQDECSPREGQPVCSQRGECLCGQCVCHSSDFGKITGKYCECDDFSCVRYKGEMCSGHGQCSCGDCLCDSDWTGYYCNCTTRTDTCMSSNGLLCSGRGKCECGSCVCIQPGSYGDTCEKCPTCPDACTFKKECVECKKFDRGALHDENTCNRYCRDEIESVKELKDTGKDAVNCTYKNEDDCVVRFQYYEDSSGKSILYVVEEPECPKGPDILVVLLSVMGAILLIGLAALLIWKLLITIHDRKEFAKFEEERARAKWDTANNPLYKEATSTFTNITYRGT

αIIbβ3 [4] = target: T1, αIIbβ3; test: αIIbβ3-mediated HEK293 cell adhesion to fibrinogen; type: cell-based; conditions: 100 μM; n = 4
rat platelets = test: ADP-induced rat platelet aggregation; type: cell-based
recombinant human αIIbβ3 = type: cell-based; conditions: going from 1 to 50 mM Mg2+
How it was run: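 CHO-K cells stably expressing human αIIbβ3 were preincubated ±test compound for 30 min at each Mg²⁺ level (1 to 50 mM) plus 1 mM Ca²⁺. They were then exposed to PAC-1 (5 µg/ml) with activating mAb PT25-2 (5 µg/ml) for 30 min at 25°C, stained with PE anti-mouse IgM on ice for 30 min, and analysed by flow cytometry. Read-out was % MFI with vs without drug (n=3); IC50 was compared across Mg²⁺ levels.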

purified αIIbβ3 = purified αIIbβ3 (Homo sapiens, UniProt P05106+P08514); test: Negative stain EM of αIIbβ3 nanodiscs
αIIbβ3 [5] = target: T1, αIIbβ3; test: Platelet adhesion to immobilized fibrinogen screening assay; type: cell-based; conditions: for inhibition of platelet adhesion to fibrinogen: mean ± SD, five experiments
αIIbβ3 headpiece [6] = target: T2, αIIbβ3 headpiece (Homo sapiens, UniProt P05106+P08514); test: Dynamic light scattering of soluble αIIbβ3 headpiece
Target sequence in this assay (P08514 32-652 limits assumed): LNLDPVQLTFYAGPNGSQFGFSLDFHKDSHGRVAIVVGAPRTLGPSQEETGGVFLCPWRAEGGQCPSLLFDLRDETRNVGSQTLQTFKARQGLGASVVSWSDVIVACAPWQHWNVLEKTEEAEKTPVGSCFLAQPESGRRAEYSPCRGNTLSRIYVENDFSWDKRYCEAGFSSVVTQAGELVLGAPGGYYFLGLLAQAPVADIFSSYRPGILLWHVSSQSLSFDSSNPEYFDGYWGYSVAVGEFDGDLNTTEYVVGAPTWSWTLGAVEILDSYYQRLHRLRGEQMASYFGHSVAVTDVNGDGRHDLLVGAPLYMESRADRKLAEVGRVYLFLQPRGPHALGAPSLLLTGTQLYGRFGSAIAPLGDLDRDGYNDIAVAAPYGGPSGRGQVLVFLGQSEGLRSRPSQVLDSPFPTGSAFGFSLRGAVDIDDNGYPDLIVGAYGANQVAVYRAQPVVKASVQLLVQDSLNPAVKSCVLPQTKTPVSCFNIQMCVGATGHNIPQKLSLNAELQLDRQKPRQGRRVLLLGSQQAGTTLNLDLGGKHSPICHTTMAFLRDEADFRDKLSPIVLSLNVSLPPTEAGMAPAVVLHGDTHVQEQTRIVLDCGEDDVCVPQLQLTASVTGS
Target sequence in this assay (P05106 27-498 limits assumed): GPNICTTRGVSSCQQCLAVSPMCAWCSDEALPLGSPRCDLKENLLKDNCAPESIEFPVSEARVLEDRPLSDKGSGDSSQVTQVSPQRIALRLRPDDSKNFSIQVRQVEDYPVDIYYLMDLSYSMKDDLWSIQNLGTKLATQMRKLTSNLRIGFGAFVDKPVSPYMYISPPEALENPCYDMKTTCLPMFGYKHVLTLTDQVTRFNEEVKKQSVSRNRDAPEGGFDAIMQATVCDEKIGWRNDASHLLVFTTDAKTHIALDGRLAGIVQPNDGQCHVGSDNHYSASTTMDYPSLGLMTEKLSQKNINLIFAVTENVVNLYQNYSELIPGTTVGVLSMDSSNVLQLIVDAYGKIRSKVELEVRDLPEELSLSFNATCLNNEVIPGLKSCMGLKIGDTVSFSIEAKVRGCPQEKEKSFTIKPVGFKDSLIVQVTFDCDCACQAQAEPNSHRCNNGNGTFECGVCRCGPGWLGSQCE

αIIbβ3 headpiece [7] = target: T2, αIIbβ3 headpiece; test: Gel filtration of soluble αIIbβ3 headpiece; conditions: for reduction in αIIbβ3 headpiece elution volume: Superdex 200
Target sequence in this assay (P08514 32-652 limits assumed): as the sequence (P08514 32-652 limits assumed) above
Target sequence in this assay (P05106 27-498 limits assumed): as the sequence (P05106 27-498 limits assumed) above

platelet αIIbβ3 = platelet αIIbβ3 (Homo sapiens, UniProt P05106+P08514); test: Priming assay: induction of fluorescent fibrinogen binding to platelets; type: cell-based; conditions: for incremental fibrinogen binding: one experiment
Sequence of platelet αIIbβ3 (P08514 32-887 limits assumed): as the sequence (P08514 32-887 limits assumed) above
Sequence of platelet αIIbβ3 (P08514 891-1039 partner limits assumed): as the sequence (P08514 891-1039 partner limits assumed) above
Sequence of platelet αIIbβ3 (P05106 27-788): as the sequence (P05106 27-788) above

mouse platelets = test: ADP-induced mouse platelet aggregation; type: cell-based
αIIbβ3 [8] = target: T1, αIIbβ3; test: Platelet adhesion to fibrinogen at different Mg2+ concentrations; type: cell-based; conditions: for IC50: IC50, platelet adhesion to fibrinogen, 1 mM Ca2+, mean ± SD, three experiments
αIIbβ3 [9] = target: T1, αIIbβ3; test: ADP-induced platelet aggregation of platelet-rich plasma; type: cell-based
[10] = target: αIIbβ3 ligand-induced binding sites (Homo sapiens, UniProt P05106+P08514); test: Induction of ligand-induced binding site; type: cell-based; conditions: for PMI-1 binding to platelets, % of amount bound in the presence of eptifibatide: αIIb LIBS mAb PMI-1, untreated 46 ± 5%; for PMI-1 binding to platelets, % of amount bound in the presence of eptifibatide / LIBS1 binding to platelets, % of amount bound in the presence of eptifibatide: eptifibatide = 100%; for AP5 binding to platelets, % of amount bound in the presence of eptifibatide: β3 LIBS mAb AP5, eptifibatide 10 μM = 100%, untreated 7 ± 3%; for LIBS1 binding to platelets, % of amount bound in the presence of eptifibatide: β3 LIBS mAb LIBS1, after 30 min, untreated 22 ± 3%
How it was run: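 Flow-based binding of LIBS mAbs to platelets: AP5 (β3 PSI domain), LIBS1 (β3 distal leg) and PMI-1 (αIIb). Net normalized fluorescence was expressed relative to platelets treated with eptifibatide, set as 100%. For AP5 the reference was eptifibatide 10 µM, 30 min at 22°C. Replicates: n=5 for AP5, n=4 for PMI-1.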

normal human platelets = test: Recruitment of αIIbβ3-dependent patient IgG to drug-pretreated platelets; type: cell-based; conditions: for recruitment of patient IgG to platelets: all 5 tirofiban samples and 13 of 15 eptifibatide samples
How it was run: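 Normal platelets were pretreated with test compound, then exposed to sera from patients with tirofiban- (5) or eptifibatide-induced (15) thrombocytopenia. Platelet-bound patient IgG was read as median MFI. Signals were compared with untreated control platelets and with eptifibatide-treated platelets.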

hαIIb/mβ3 = hαIIb/mβ3 (UniProt O54890+P08514); test: Aggregation of platelets from a mouse expressing human αIIb and mouse β3; type: cell-based
αIIbβ3 headpiece [11] = target: T2, αIIbβ3 headpiece; test: X-ray crystallography of RUC-2–αIIbβ3 headpiece complex; conditions: determined by x-ray crystallography, PDB code 3T3M
[12] = pKa by titration in water; type: physicochemical
[13] = 100 μM, first reactive eptifibatide-patient serum
[14] = read-out: inhibition of platelet adhesion to fibrinogen

## 10E5: anti-αIIbβ3 (αIIbβ3-specific) mAb
[1]; mAb, concentration not given
  inhibition of platelet adhesion/aggregation to collagen: ~ 30%

## CCc1nn2c(=O)cc(N3CCNCC3)nc2s1 [RUC-1, reference compound]
αVβ3; 100 μM, n = 4
  inhibition of adhesion of HEK293 cells expressing αVβ3 to vitronectin: 5 ± 7%
αIIbβ3 [2]
  antithrombotic effects in murine models in large and small blood vessels: has antithrombotic effects
αIIbβ3 [3]; 100 μM
  inhibitory effect on SFLLRN-induced platelet aggregation: much less evident
αIIbβ3 [4]
  inhibition of adhesion of HEK293 cells expressing αIIbβ3 to fibrinogen: 55 ± 5%
Rat platelets; 100 μM
  inhibition of rat platelet aggregation induced by ADP: did not inhibit
Recombinant human αIIbβ3
  increase of IC50 for PAC-1 binding: ~ 6%
Purified αIIbβ3; up to 100 μM, P = 0.23
  shift of NIL value distribution of αIIbβ3 nanodiscs: neither RUC-1 at concentrations up to 100 μM nor RUC-2 at concentrations up to 10 μM produced a significant shift
αIIbβ3 [5]; 10 μM
  inhibition of platelet adhesion to fibrinogen: 22 ± 8%
αIIbβ3 [5]; 30 μM
  inhibition of platelet adhesion to fibrinogen: 38 ± 10%
αIIbβ3 [5]; 100 μM
  inhibition of platelet adhesion to fibrinogen: 70 ± 15%
αIIbβ3 headpiece [6]; 500 μM (near-saturating)
  increase in Stokes radius, DLS: 0.08 nm
αIIbβ3 headpiece [7]; 500 μM (near-saturating)
  increase in Stokes radius, gel filtration: little or no increases
  reduction in αIIbβ3 headpiece elution volume: 0.03 mL
Platelet αIIbβ3; 100 μM
  incremental fibrinogen binding: 2%
Mouse platelets; 100 μM
  inhibition of mouse platelet aggregation induced by ADP: did not inhibit
αIIbβ3 [8]; compared with RUC-2
  increase in IC50 at higher Mg2+ concentrations, platelet adhesion to fibrinogen: Neither RUC-1 nor tirofiban showed a comparable increase in IC50
αIIbβ3 [9]; 100 μM
  inhibition of human platelet aggregation: nearly completely inhibited
αIIbβ3 [9]; read-out: IC50, ADP-induced platelet aggregation, citrated PRP, ADP 5 μM, initial slope
  IC50: 9700 ± 1000 nM
[10]
  PMI-1 binding to platelets, % of amount bound in the presence of eptifibatide: 73 ± 9%
  AP5 binding to platelets, % of amount bound in the presence of eptifibatide: 10 ± 4%
  LIBS1 binding to platelets, % of amount bound in the presence of eptifibatide: 18 ± 2%
Normal human platelets; 100 μM
  recruitment of patient IgG to platelets: Neither RUC-1 nor RUC-2 induced recruitment of patient IgG
Normal human platelets; [13]
  MFI increase as % of value with eptifibatide-treated platelets: 13%
  median MFI relative to control platelets: 6.8 times
Normal human platelets; 100 μM, second reactive eptifibatide-patient serum
  recognition of pretreated platelets by patient serum: but not RUC-1

## NCC(=O)Nc1cccc(-c2nn3c(=O)cc(N4CCNCC4)nc3s2)c1 [RUC-2, 2-amino-N-(3-(5-oxo-7-(piperazin-1-yl)-5H-[1,3,4]thiadiazolo[3,2-a]pyrimidin-2-yl)phenyl)acetamide]
αVβ3
  effect on αVβ3-mediated cell adhesion to vitronectin: RUC-2 had minimal effect on αVβ3-mediated cell adhesion to vitronectin.
[1]; 1 to 100 μM
  inhibition of platelet adhesion/aggregation to collagen: ~ 30%
[1]; RUC-2 combined with anti-αIIbβ3 antibody 10E5
  further inhibition of adhesion/aggregation to collagen: did not further inhibit
[1]; decreased recruitment of additional platelets to adherent platelets
  platelet adhesion to collagen, microscopic analysis: did not decrease platelet adhesion to collagen
αIIbβ3 [3]; 1 μM
  inhibitory effect on SFLLRN-induced platelet aggregation: clearly attenuated
Rat platelets; 1 μM
  inhibition of rat platelet aggregation induced by ADP: did not inhibit
hαIIb/mβ3
  inhibition of aggregation of hαIIb/mβ3 mouse platelets: essentially completely inhibited
Recombinant human αIIbβ3
  reduction in affinity (PAC-1 binding): ~75%
Recombinant human αIIbβ3; 1 mM Ca2+, activating mAb PT25-2
  increase of IC50 for PAC-1 binding: ~ 3.9 fold
αIIbβ3 headpiece [11]
  mechanism of inhibition: Orthosteric inhibition at the RGD binding domain as determined by x-ray crystallography
αIIbβ3 [5]
  αIIbβ3-dependent platelet adhesion to fibrinogen in a screening assay: RUC-2 inhibited αIIbβ3-dependent platelet adhesion to fibrinogen in a screening assay and αIIbβ3-dependent platelet aggregation. It was found to bind to the target via x-ray crystallography (PDB code 3T3M).
αIIbβ3 [5]; [14]
  inhibition at 10 µM: 66 ± 10%
  inhibition at 30 µM: 80 ± 13%
  inhibition at 100 µM: 83 ± 7%
αIIbβ3 headpiece [6]; 100 μM (near-saturating)
  increase in Stokes radius, DLS: 0.16 nm
αIIbβ3 headpiece [7]; 100 μM (near-saturating)
  increase in Stokes radius, gel filtration: little or no increases
  reduction in αIIbβ3 headpiece elution volume: 0.07 mL
Platelet αIIbβ3; 1 μM
  incremental fibrinogen binding: did not produce any incremental binding
Platelet αIIbβ3; 5 μM
  fibrinogen binding to platelets (priming): did not increase the fibrinogen binding
Mouse platelets; 1 μM
  inhibition of mouse platelet aggregation induced by ADP: did not inhibit
αIIbβ3 [8]; 1 mM Mg2+
  IC50: 290 ± 100 nM
αIIbβ3 [8]; 20 mM Mg2+
  IC50: 910 ± 210 nM
αIIbβ3 [8]; 50 mM Mg2+
  IC50: 1300 ± 350 nM
αIIbβ3 [8]; going from 1 to 50 mM Mg2+
  decrease in affinity, platelet adhesion to fibrinogen: ~ 80%
  increase in IC50, platelet adhesion to fibrinogen: ~ 4.5 fold
αIIbβ3 [9]
  IC50: 220 nM
  αIIbβ3-dependent platelet aggregation: RUC-2 inhibited αIIbβ3-dependent platelet adhesion to fibrinogen in a screening assay and αIIbβ3-dependent platelet aggregation. It was found to bind to the target via x-ray crystallography (PDB code 3T3M).
αIIbβ3 [9]; 1 μM
  inhibition of human platelet aggregation: nearly completely inhibited
[10]
  PMI-1 binding to platelets, % of amount bound in the presence of eptifibatide: 82 ± 13%
  AP5 binding to platelets, % of amount bound in the presence of eptifibatide: 18 ± 5%
  LIBS1 binding to platelets, % of amount bound in the presence of eptifibatide: 21 ± 3%
[12]; pKa 1 (primary amine)
  pKa: 6.41
[12]; pKa 2 (piperazine nitrogen)
  pKa: 8.08
Normal human platelets; 3.9 μM
  recruitment of patient IgG to platelets: Neither RUC-1 nor RUC-2 induced recruitment of patient IgG
Normal human platelets; 3.9 μM, first reactive eptifibatide-patient serum
  MFI increase as % of value with eptifibatide-treated platelets: 8%

## N=C(N)NCCCC[C@@H]1NC(=O)CCSSC[C@@H](C(N)=O)NC(=O)[C@@H]2CCCN2C(=O)[C@H](Cc2c[nH]c3ccccc23)NC(=O)[C@H](CC(=O)O)NC(=O)CNC1=O [eptifibatide] ([Mpa][hArg]GDWPC-NH2; disulfide 1-7 (inferred))
Purified αIIbβ3; dose-dependent, P < 0.001
  shift of NIL value distribution of αIIbβ3 nanodiscs: shifted the distribution in a dose-dependent manner
Platelet αIIbβ3; 1 μM
  incremental fibrinogen binding: 34%

## CCCCS(=O)(=O)N[C@@H](Cc1ccc(OCCCCC2CCNCC2)cc1)C(=O)O [tirofiban]
Recombinant human αIIbβ3
  change of IC50 for PAC-1 binding: completely unchanged
αIIbβ3 [5]; [14]
  inhibition at 10 µM: 87 ± 9%
αIIbβ3 headpiece [6]; 56 μM (near-saturating)
  increase in Stokes radius, DLS: 0.45 nm
αIIbβ3 headpiece [7]; 56 μM (near-saturating)
  increase in Stokes radius, gel filtration: 0.4 nm
  reduction in αIIbβ3 headpiece elution volume: 0.38 mL
Platelet αIIbβ3; 0.5 μM
  incremental fibrinogen binding: 17%
Normal human platelets; the two eptifibatide-treated patient samples reactive with RUC compounds
  recruitment of patient IgG: able to recruit patient IgG

## RGDS
Platelet αIIbβ3; 100 μM
  incremental fibrinogen binding: 36%
